Seven compounds from ChEMBL document CHEMBL1156856, “Design, synthesis, and biological evaluation of novel estradiol-bisphosphonate conjugates as bone-specific estrogens” (Bioorg Med Chem, 2010) can be followed below.

Active and inactive are the calls of the source. No cut-off for these calls is given here.

The test system of assay [1] is Rattus norvegicus. The experiment in a line: Estrogenic activity in uterus of ovariectomized Sprague-Dawley rat assessed as increase in uterus weight at 0.1 mg/kg, iv administered three times per week for 4 weeks on the first, second, and fifth days. It counts as functional, organism-based. Also noted: dose 0.1 mg/kg. An outline of the steps: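 Female SD rats, 7 weeks old on arrival, were housed 4 weeks, weight-matched into groups, and bilaterally ovariectomized, with sham-operated controls. Conjugate was given iv at 0.1 mg/kg the day after surgery in 1% carboxymethyl cellulose plus 1% citrate buffer. Uterine weight was the read-out.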

For assay [2], the system named is Rattus norvegicus. The assay is described as follows: Estrogenic activity in bone of ovariectomized Sprague-Dawley rat assessed as increase in bone mass at 0.1 mg/kg, iv administered three times per week for 4 weeks on the first, second, and fifth days. It counts as functional, organism-based. More on the design: dose 0.1 mg/kg. An outline of the steps: (§1)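 Female SD rats, 7 weeks old on arrival, were housed 4 weeks and assigned to groups matched for mean body weight. All except sham controls were bilaterally ovariectomized. The next day they received conjugate at 0.1 mg/kg iv in 1% carboxymethyl cellulose plus 1% citrate buffer. Bone effect was read as secondary-spongiosa bone volume of the left tibia and ash weight of the right femur.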

For assay [3], the system named is Rattus norvegicus. The experiment in a line: Estrogenic activity in bone of ovariectomized Sprague-Dawley rat assessed as increase in bone mass at 0.1 mg/kg, iv administered three times per week for 4 weeks on the first, second, and fifth days co-administered with antiestrogen fulvaestrant. Also noted: dose 0.1 mg/kg. It counts as functional, organism-based. An outline of the steps:
as §1

Assay [4] concerns Rattus norvegicus. The experiment in a line: Bisphosphonate activity in ovariectomized Sprague-Dawley rat assessed as suppression of Ca2+ ion release from bone at 0.1 mg/kg, iv administered three times per week for 4 weeks on the first, second, and fifth days. It counts as functional, organism-based. More on the design: dose 0.1 mg/kg. An outline of the steps:
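In rats, bisphosphonate activity was measured as suppression of PTHrp-induced Ca2+ ion release from bone.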

For assay [5], the target named is T1, Estrogen receptor (Rattus norvegicus) (UniProt P06211).
T1 sequence (whole entry): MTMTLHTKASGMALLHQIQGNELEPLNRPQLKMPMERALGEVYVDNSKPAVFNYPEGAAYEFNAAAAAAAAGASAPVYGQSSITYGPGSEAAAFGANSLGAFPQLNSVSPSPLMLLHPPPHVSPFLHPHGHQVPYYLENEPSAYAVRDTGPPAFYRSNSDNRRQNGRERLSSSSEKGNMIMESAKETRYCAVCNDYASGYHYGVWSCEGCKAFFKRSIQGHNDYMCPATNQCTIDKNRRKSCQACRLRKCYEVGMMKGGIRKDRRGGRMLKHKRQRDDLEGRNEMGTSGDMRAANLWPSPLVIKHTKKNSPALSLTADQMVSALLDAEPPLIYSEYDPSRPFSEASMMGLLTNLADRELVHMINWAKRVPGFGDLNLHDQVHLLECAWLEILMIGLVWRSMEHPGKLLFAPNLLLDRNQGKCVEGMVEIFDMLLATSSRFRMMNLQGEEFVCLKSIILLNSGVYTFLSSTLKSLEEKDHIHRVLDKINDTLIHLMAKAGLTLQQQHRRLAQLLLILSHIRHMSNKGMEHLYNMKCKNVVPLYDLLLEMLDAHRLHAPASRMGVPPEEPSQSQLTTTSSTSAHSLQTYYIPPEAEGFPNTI
The assay is described as follows: Ratio of binding affinity of compound to estradiol at rat uterus estrogen receptor by competitive binding assay.

Regarding `C[C@]12CC[C@@H]3c4ccc(O)cc4CC[C@H]3[C@@H]1CC[C@@H]2O`, the result with Rattus norvegicus [1] and with Rattus norvegicus [2] was Active.

Take `C[C@]12CC[C@@H]3c4ccc(O)cc4CC[C@H]3[C@@H]1CC[C@@H]2OC(=O)c1ccccc1C(=O)NC(P(=O)(O)O)P(=O)(O)O`: the result in the assay with Rattus norvegicus [1] was inactive.

Regarding `C[C@]12CC[C@@H]3c4ccc(OC(=O)NCCC(=O)NC(P(=O)(O)O)P(=O)(O)O)cc4CC[C@H]3[C@@H]1CC[C@@H]2O`, the result with Rattus norvegicus [3], in the assay on Rattus norvegicus [4] and in the assay on Rattus norvegicus [1] was inactive. In addition, the Ratio in assay [5] is 2000. In the assay on Rattus norvegicus [2], the result was Active.

Turning to `C[C@]12CC[C@@H]3c4ccc(O)cc4CC[C@H]3[C@@H]1CC[C@@H]2OC(=O)CCNC(=O)NC(P(=O)(O)O)P(=O)(O)O`, in the assay with Rattus norvegicus [1], the result was inactive.

Consider `C[C@]12CC[C@@H]3c4ccc(OC(=O)CC(=O)NC(P(=O)(O)O)P(=O)(O)O)cc4CC[C@H]3[C@@H]1CC[C@@H]2O`, for which the result with Rattus norvegicus [1] was inactive.

Consider `C[C@]12CC[C@@H]3c4ccc(O)cc4CC[C@H]3[C@@H]1CC[C@@H]2OC(=O)CC(=O)NC(P(=O)(O)O)P(=O)(O)O`, for which, in the assay on Rattus norvegicus [1], the outcome was inactive.

Consider `CC(C)(C(=O)NC(P(=O)(O)O)P(=O)(O)O)C(=O)O[C@H]1CC[C@H]2[C@@H]3CCc4cc(O)ccc4[C@H]3CC[C@]12C`, for which, in the assay with Rattus norvegicus [1], the outcome was inactive.
